Assays:
Format in all cases: functional
[1] = Growth inhibition of human NCI-ADR-RES cells assessed as cell growth at 10^-7 M after 48 hrs by sulforhodamine B assay; details: read-out: Activity
A549 = assay: Growth inhibition of human A549/ATCC cells assessed as cell growth at 10^-8 M after 48 hrs by sulforhodamine B assay; details: A549, 48 h, read-out: Activity
Outline: (§1)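 Five-dose NCI-60 run (0.01, 0.1, 1, 10 and 100 µM, as 10-fold dilutions from a DMSO stock made at 400× the top final level). Cells were grown in RPMI 1640 with 5% FBS and 2 mM glutamine and plated for 24 h. They were then exposed for 48 h at 37 °C and 5% CO2. TCA fixation was followed by SRB staining with A515 read-out. Percent growth was taken relative to time-zero and control plates.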

SNB-19 = assay: Growth inhibition of human SNB19 cells assessed as cell growth at 10^-7 M after 48 hrs by sulforhodamine B assay; details: SNB-19, 48 h, read-out: Activity
[2] = Growth inhibition of human HCC2998 cells assessed as cell growth at 10^-6 M after 48 hrs by sulforhodamine B assay; details: HCC 2998, 48 h, read-out: Activity
Outline: (§2)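 Five-dose screen at NCI. Cells in RPMI 1640 with 5% FBS and 2 mM L-glutamine, seeded at 5000–40,000 cells/well and grown 24 h at 37 °C, 5% CO2 before dosing, with time-zero plates TCA-fixed. Drug diluted from DMSO stock to 0.01, 0.1, 1, 10 and 100 µM final, 48 h. Cells fixed with cold TCA (10% final), stained with 0.4% SRB and read at 515 nm. Percent growth from Tz, control and test absorbances; GI50, TGI and LC50 from dose-response curves.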

[3] = Growth inhibition of human Hs 578T cells assessed as cell growth at 10^-8 M after 48 hrs by sulforhodamine B assay; details: read-out: Activity; outline: as §2
HCT-116 = assay: Growth inhibition of human HCT116 cells assessed as cell growth at 10^-4 M after 48 hrs by sulforhodamine B assay; details: HCT-116, 48 h, read-out: Activity; outline: as §2
SK-MEL-5 = assay: Growth inhibition of human SK-MEL-5 cells assessed as cell growth at 10^-7 M after 48 hrs by sulforhodamine B assay; details: SK-MEL-5, 48 h, read-out: Activity
KM12 = assay: Growth inhibition of human KM12 cells assessed as cell growth at 10^-8 M after 48 hrs by sulforhodamine B assay; details: KM12, 48 h, read-out: Activity
OVCAR-4 [4] = assay: Growth inhibition of human OVCAR4 cells assessed as cell growth at 10^-7 M after 48 hrs by sulforhodamine B assay; details: OVCAR-4, 48 h, read-out: Activity
SF-539 = assay: Growth inhibition of human SF539 cells assessed as cell growth at 10^-6 M after 48 hrs by sulforhodamine B assay; details: SF-539, 48 h, read-out: Activity
HOP-92 = assay: Growth inhibition of human HOP92 cells after 48 hrs by sulforhodamine B assay; details: HOP-92, 48 h; for CC50: read-out: LC50 (the source's name)
Outline: (§3)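 Adherent cells in RPMI 1640 with 5% FBS and 2 mM L-glutamine were plated at 5000–40,000 cells/well and grown 24 h. Five concentrations (0.01–100 µM, DMSO stock) were added for 48 h at 37 °C. Cells were fixed with cold TCA (10% final) and stained with SRB, read at 515 nm. GI50 came from log concentration–growth curves against time-zero and control plates.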

K562 = assay: Growth inhibition of human K562 cells assessed as cell growth at 10^-4 M after 48 hrs by sulforhodamine B assay; details: K562, 48 h, read-out: Activity
[5] = Growth inhibition of human NCI-ADR-RES cells assessed as cell growth at 10^-8 M after 48 hrs by sulforhodamine B assay; details: read-out: Activity
MDA-MB-435 [6] = assay: Growth inhibition of human MDA-MB-435 cells assessed as cell growth at 10^-8 M after 48 hrs by sulforhodamine B assay; details: MDA-MB-435, 48 h, read-out: Activity
HL-60(TB) = assay: Growth inhibition of human HL-60(TB) cells assessed as cell growth at 10^-5 M after 48 hrs by sulforhodamine B assay; details: HL-60, 48 h, read-out: Activity
Outline: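 HL-60(TB) suspension cells were treated 48 h at 37 °C within the five-dose series (0.01–100 µM), fixed with 16% final TCA and SRB-stained, read at 515 nm. Percentage growth at each concentration = (Ti−Tz)/(C−Tz)×100, or (Ti−Tz)/Tz×100 when Ti<Tz, with time-zero (Tz) and untreated control (C) plates.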

OVCAR-4 [7] = assay: Growth inhibition of human OVCAR4 cells assessed as cell growth at 10^-6 M after 48 hrs by sulforhodamine B assay; details: OVCAR-4, 48 h, read-out: Activity
[8] = Growth inhibition of human Hs 578T cells after 48 hrs by sulforhodamine B assay; details: for CC50: read-out: LC50 (the source's name); outline: as §3
NCI-H23 = assay: Growth inhibition of human NCI-H23 cells assessed as cell growth at 10^-4 M after 48 hrs by sulforhodamine B assay; details: NCI-H23, 48 h, read-out: Activity
A498 = assay: Growth inhibition of human A498 cells assessed as cell growth at 10^-6 M after 48 hrs by sulforhodamine B assay; details: A498, 48 h, read-out: Activity; outline: as §1
UO-31 = assay: Growth inhibition of human UO31 cells assessed as cell growth at 10^-4 M after 48 hrs by sulforhodamine B assay; details: UO-31, 48 h, read-out: Activity
OVCAR-3 = assay: Growth inhibition of human OVCAR3 cells assessed as cell growth at 10^-5 M after 48 hrs by sulforhodamine B assay; details: OVCAR-3, 48 h, read-out: Activity
HCT-15 = assay: Growth inhibition of human HCT15 cells assessed as cell growth at 10^-8 M after 48 hrs by sulforhodamine B assay; details: HCT-15, 48 h, read-out: Activity; outline: as §2
NCI-H322M = assay: Growth inhibition of human NCI-H322M cells assessed as cell growth at 10^-5 M after 48 hrs by sulforhodamine B assay; details: read-out: Activity
T47D = assay: Growth inhibition of human T47D cells after 48 hrs by sulforhodamine B assay; details: for CC50: read-out: LC50 (the source's name)
Outline: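 Five-dose NCI 60 screen at 0.01, 0.1, 1, 10 and 100 µM, 48 h exposure after 24 h preincubation, in RPMI 1640 with 5% FBS and 2 mM glutamine. Fixed with TCA (10% final for adherent cells, 16% for suspension cells), stained with SRB, A515 read. Percent growth uses time-zero (Tz), control and treated plates. GI50, TGI and LC50 are read from the dose-response curves.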

SF-268 = assay: Growth inhibition of human SF268 cells assessed as cell growth at 10^-6 M after 48 hrs by sulforhodamine B assay; details: SF-268, 48 h, read-out: Activity
MDA-MB-435 [9] = assay: Growth inhibition of human MDA-MB-435 cells assessed as cell growth at 10^-5 M after 48 hrs by sulforhodamine B assay; details: MDA-MB-435, 48 h, read-out: Activity

SMILES	growth at 0.1 µM [1] [%]	growth at 0.01 µM (A549) [%]	growth at 0.1 µM (SNB-19) [%]	growth at 1 µM [2] [%]	growth at 0.01 µM [3] [%]	growth at 100 µM (HCT-116) [%]	growth at 0.1 µM (SK-MEL-5) [%]	growth at 0.01 µM (KM12) [%]	growth at 0.1 µM (OVCAR-4 [4]) [%]	growth at 1 µM (SF-539) [%]	GI50 (HOP-92) [nM]	CC50 (HOP-92) [µM]	growth at 100 µM (K562) [%]	growth at 0.01 µM [5] [%]	growth at 0.01 µM (MDA-MB-435 [6]) [%]	growth at 10 µM (HL-60(TB)) [%]	growth at 1 µM (OVCAR-4 [7]) [%]	CC50 [8] [µM]	growth at 100 µM (NCI-H23) [%]	growth at 1 µM (A498) [%]	other results
O=S(=O)(Nc1ccc(Cl)cc1)c1ccc2nc(-c3ccccc3)c(-c3ccccc3)nc2c1	102	94	96	102	84	52	95	103	90	101	2030	> 100	58	99	97	-32	76	> 100	72	65	TGI [8]: > 100 µM; growth at 100 µM (UO-31): 75%; growth at 10 µM (OVCAR-3): -41%; growth at 0.01 µM (HCT-15): 100%; growth at 10 µM (NCI-H322M): 37%; GI50 (T47D): 1620 nM; CC50 (T47D): > 100 µM; growth at 1 µM (SF-268): 93%; growth at 10 µM (MDA-MB-435 [9]): -25%
O=S(=O)(Nc1ccccn1)c1ccc2nc(-c3ccccc3)c(-c3ccccc3)nc2c1	102	95	93	100	93	39	92	91	102	96	1940	> 100	48	101	99	-30	82	> 100	42	66	GI50 [8]: 1560 nM; growth at 100 µM (UO-31): 59%; growth at 10 µM (OVCAR-3): -32%; growth at 0.01 µM (HCT-15): 100%; growth at 10 µM (NCI-H322M): 35%; GI50 (T47D): 1120 nM; TGI (T47D): 5.14 µM; CC50 (T47D): > 100 µM; growth at 1 µM (SF-268): 99%; growth at 10 µM (MDA-MB-435 [9]): -25%

Source: ChEMBL document CHEMBL2407075, “Sulphonamido-quinoxalines: search for anticancer agent” (Eur J Med Chem, 2013)
